Hit rate of the full screen: of about 360,000 compounds, about 5,400 (1.5%) were called active. This is one part of a sample in which actives are shown more often than they occur.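 The calls were made as follows: active = inhibition above a per-plate cutoff, the mean inhibition of test compounds on that plate plus 3 SD (cut at about 49% in these data); inactive = the rest.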
Target: Trace amine-associated receptor 1 (Homo sapiens) (UniProt Q96RJ0)
Assay: blockers of beta-PEA-driven TAAR1 calcium signal – Fluo-8 calcium fluorescence, CHO RD-HGA16 cells, primary screen (AID 624466);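 also: 0% = DMSO plus EC80 beta-PEA response and 100% = DMSO alone without agonist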
Conditions: CHO RD-HGA16 TAAR1, Fluo-8 calcium fluorescence, antagonist; at 3 µM; active compounds read high
Procedure, shortened: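 test system = CHO RD-HGA16 cells bearing hTAAR1 | replication = singlicate | controls = DMSO-only wells and EC80 β-PEA-stimulated wells | reagent = EC80 β-phenethylamine stimulus | read-out basis = percent inhibition of PEA-evoked calcium signal, max/basal emission ratio | schedule = seeding 17-24 h prior, 75-min 37 °C, 30-min RT dye loading | signal = kinetic Fluo-8 calcium fluorescence measurement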

Sequence of Trace amine-associated receptor 1 (Homo sapiens) (Q96RJ0 whole entry, looked up): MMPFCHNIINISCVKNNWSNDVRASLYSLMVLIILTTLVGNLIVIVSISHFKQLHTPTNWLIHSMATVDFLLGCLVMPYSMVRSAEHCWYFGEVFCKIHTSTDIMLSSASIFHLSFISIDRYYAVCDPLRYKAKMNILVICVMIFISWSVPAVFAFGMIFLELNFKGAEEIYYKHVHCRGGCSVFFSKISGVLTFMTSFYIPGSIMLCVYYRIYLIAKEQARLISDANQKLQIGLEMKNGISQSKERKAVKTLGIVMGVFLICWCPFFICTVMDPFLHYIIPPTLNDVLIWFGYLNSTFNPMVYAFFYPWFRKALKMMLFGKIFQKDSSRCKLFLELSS

inhibition, inactive:
COC(=O)COc1ccc(S(=O)(=O)N2CCOCC2)cc1 -11.5%
Cc1cc2nc3c(=O)[nH]c(=O)nc-3n(C[C@H](O)[C@H](O)[C@H](O)CO)c2cc1C 18.8%
CCCCn1nnnc1C(c1cc2ccccc2o1)N(C)Cc1ccc(Cl)c(Cl)c1 (configuration not stated) -19.1%
Cc1ccc(C(=O)NCC(=O)OCc2nnc(-c3ccccc3)o2)cc1 -15.8%
C=CCn1c(=O)c(C(=O)NCc2ccc3c(c2)OCO3)c(O)c2ccccc21 -8.39%
C=CCC[C@@H](CCCCC)OC(=O)/C=C/[C@@H](O)[C@H](O)C[C@H](O)CC=C -5.68%
C=CCn1c(SCC(=O)CC(=O)OCC)nc2cc(C(=O)N3CCC(C(N)=O)CC3)ccc2c1=O -12.6%
CC(=O)C12CC(C)=C(C)CC1CC1C3CCC4=CC(=O)CCC4(C)C3CCC12C (configuration not stated) -34.7%
CCCN1C(=O)c2[nH]nc(-c3ccccc3)c2C1c1ccccc1 (configuration not stated) -18.5%
COc1ccc(/C=C/C(=O)OCC(=O)NC2CCCCCC2)cc1OC -27.2%
CC(C)(C)OC(=O)NCCCCCNC(=O)c1[nH]cnc1C(=O)Nc1nccs1 38.9%
CCCCCCc1cc2cc(-c3nnc(-c4cccc(OC)c4)o3)c(=O)oc2cc1O 15.5%
N#Cc1ccc(C(C(=O)NCc2ccccc2)n2c(=O)c(-c3ccco3)nc3ccccc32)cc1 (configuration not stated) -2.89%
CCS(=O)(=O)Nc1ccc(C2=NN(C(C)=O)C(c3cccs3)C2)cc1 (configuration not stated) 6.89%
COc1ccc(Cl)cc1NC(=O)CN(C)C(=O)c1ccc2n[nH]nc2c1 -6.92%
Cc1nc(N2CCN(c3ccccn3)CC2)c2c(C)c(C(=O)Nc3ccc(F)c(Cl)c3)sc2n1 -1.25%
CCCCn1c(SCC(=O)N2CCCC2=O)nc2cc(S(N)(=O)=O)ccc21 -16.1%
CC12CCC(=O)N1C(C(=O)NCCN1C(=O)S/C(=C\c3ccccc3F)C1=O)CS2 (configuration not stated) -27.9%
CCOc1ccccc1N1CN(Cc2ccccc2)CNC1=S -9.06%
COc1ccc(-c2[nH]ncc2/C=N/NC(=O)c2cc(Br)ccc2O)c(OC)c1 -4.36%

inhibition, active:
Cc1c(NS(=O)(=O)c2cccc(C(=O)Nc3ccc(SC(F)F)cc3)c2)c(=O)n(-c2ccccc2)n1C 51.8%
COc1ccc(CCNC(=O)C(=O)NCC2OCCN2S(=O)(=O)c2ccc(OC)c(C)c2)cc1 (configuration not stated) 53.6%
